Measurements: ChEMBL document CHEMBL1155455
Calls of active or inactive are those of the source. The rule behind the calls is not given here.

Tests used:
Rattus norvegicus [1] = assay: Antidiuretic activity in sc dosed Sprague-Dawley rat assessed as inhibition of U50488-induced urine output administered immediately after water loading measured after 5 hrs on week 1; format: functional, organism-based
Summary of the method: (§1)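 Adult male Sprague-Dawley rats, groups of four. […] Urine collected hourly for 5 h in metabolic chambers, at week 0 and week 1 without redosing. Analysis by repeated-measures ANOVA and Dunnett's test.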

Rattus norvegicus [2] = assay: Antidiuretic activity in sc dosed Sprague-Dawley rat assessed as inhibition of U50488-induced urine output administered immediately after water loading measured 5 hrs after first dose; format: functional, organism-based; summary of the method: as §1

SMILES	Activity (Rattus norvegicus [1])	Activity (Rattus norvegicus [2])
CC(C)[C@@H](CN1CC[C@@](C)(c2cccc(O)c2)[C@@H](C)C1)NC(=O)[C@@H]1CCc2cc(O)ccc2C1	inactive	Dose-dependent effect
CC(C)[C@@H](CN1CC[C@@](C)(c2cccc(O)c2)[C@@H](C)C1)NC(=O)[C@H]1Cc2ccc(O)cc2CN1	Dose-dependent effect	Dose-dependent effect
